Activity calls are given as the source filed them. No cut-off for these calls is given here.
Experiments:
[1] = target: T1, Adrenergic receptor alpha-2 (Rattus norvegicus) (UniProt P22086+P19328+P22909); experiment: In vitro antagonistic activity against alpha-2 adrenergic receptor in isolated electrically stimulated rat vas deferens (clonidine-induced decrease in twitch height) at 500 uM concentration;IA is Inactive, no antagonism at 500 uM; type: functional
[2] = target: T2, Adrenergic receptor alpha-2 (Rattus norvegicus, UniProt P22086+P19328+P22909); experiment: Ability to displace [3H]clonidine from alpha-2 adrenergic receptor in rat brain homogenates in vitro; type: tissue-based
T2 sequence (P22086 whole entry): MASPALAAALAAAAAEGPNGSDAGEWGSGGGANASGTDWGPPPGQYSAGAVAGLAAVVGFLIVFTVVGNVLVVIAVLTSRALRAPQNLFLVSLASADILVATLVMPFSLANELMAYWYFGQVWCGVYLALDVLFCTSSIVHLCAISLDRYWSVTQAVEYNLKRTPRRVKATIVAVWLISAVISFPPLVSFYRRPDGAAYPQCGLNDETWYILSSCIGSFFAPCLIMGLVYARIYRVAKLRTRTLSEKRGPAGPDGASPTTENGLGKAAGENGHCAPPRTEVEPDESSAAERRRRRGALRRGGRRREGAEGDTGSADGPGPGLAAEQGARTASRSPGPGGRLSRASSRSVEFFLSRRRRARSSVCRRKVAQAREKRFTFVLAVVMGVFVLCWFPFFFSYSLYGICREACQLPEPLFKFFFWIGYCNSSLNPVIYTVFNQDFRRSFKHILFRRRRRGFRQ
T2 sequence (P19328 whole entry): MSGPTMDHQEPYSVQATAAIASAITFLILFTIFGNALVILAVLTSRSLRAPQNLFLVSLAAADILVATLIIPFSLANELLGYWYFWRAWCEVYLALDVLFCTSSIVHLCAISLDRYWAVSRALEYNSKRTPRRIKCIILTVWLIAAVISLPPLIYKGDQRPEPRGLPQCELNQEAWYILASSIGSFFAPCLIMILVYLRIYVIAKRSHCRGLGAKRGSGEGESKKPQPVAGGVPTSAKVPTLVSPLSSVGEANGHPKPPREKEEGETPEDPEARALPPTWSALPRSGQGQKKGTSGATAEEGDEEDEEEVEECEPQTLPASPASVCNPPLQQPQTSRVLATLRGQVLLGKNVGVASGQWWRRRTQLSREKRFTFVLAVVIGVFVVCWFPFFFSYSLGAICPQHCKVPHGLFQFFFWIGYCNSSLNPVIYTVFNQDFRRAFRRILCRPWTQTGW
T2 sequence (P22909 whole entry): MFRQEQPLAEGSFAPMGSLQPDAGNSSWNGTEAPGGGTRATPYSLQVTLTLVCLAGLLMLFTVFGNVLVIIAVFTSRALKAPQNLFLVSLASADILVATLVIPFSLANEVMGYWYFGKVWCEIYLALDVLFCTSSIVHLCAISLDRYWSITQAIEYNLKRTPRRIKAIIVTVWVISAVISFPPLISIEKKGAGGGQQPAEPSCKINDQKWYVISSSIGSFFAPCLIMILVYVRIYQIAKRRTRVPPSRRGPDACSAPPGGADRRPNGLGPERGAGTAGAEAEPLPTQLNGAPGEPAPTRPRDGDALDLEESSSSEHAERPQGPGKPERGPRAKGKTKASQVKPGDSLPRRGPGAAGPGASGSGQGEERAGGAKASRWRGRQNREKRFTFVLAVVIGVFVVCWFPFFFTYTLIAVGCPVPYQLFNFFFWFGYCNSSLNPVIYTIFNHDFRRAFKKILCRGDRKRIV

[3] = target: T1, Adrenergic receptor alpha-2 (Rattus norvegicus); experiment: In vitro antagonistic activity against alpha-2 adrenergic receptor in isolated electrically stimulated rat vas deferens (clonidine-induced decrease in twitch height) at 500 uM concentration.;IA is Inactive, no antagonism at 500 uM; type: functional
[4] = target: T1, Adrenergic receptor alpha-2 (Rattus norvegicus); experiment: In vitro antagonistic activity against alpha-2 adrenergic receptor in isolated electrically stimulated rat vas deferens (clonidine-induced decrease in twitch height)at 500 uM concentration. IA is Inactive, no antagonism at 500 uM; type: functional
[5] = target: T2, Adrenergic receptor alpha-2; experiment: In vitro antagonistic activity against alpha-2 adrenergic receptor in isolated electrically stimulated rat vas deferens (clonidine-induced decrease in twitch height); type: functional, tissue-based
[6] = target: T1, Adrenergic receptor alpha-2 (Rattus norvegicus); experiment: In vitro antagonistic activity against alpha-2 adrenergic receptor in isolated electrically stimulated rat vas deferens (clonidine-induced decrease in twitch height) at 500 uM concentration. IA is Inactive, no antagonism at 500 uM; type: functional
[7] = species on record: Rattus norvegicus; experiment: Inhibition of [3H]5-HT uptake into rat brain synaptosomes in vitro;Values ranges from: 0.14-0.22; type: functional
How it was run: (§1)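 Male Sprague–Dawley rat (180–240 g) cortex (NE, 5-HT) or striatum (DA) crude P2 synaptosomes in 0.32 M sucrose. Preincubated 5 min at 25 °C with drug in Krebs–Ringer phosphate containing ascorbate, EDTA, nialamide; 0.1 μM final [3H]amine added for 5 min. Stopped by cold saline and GF/B filtration; nonspecific uptake at 4 °C. IC50 with 95% limits computed.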

[8] = species on record: Rattus norvegicus; experiment: Inhibition of [3H]dopamine uptake into rat brain synaptosomes in vitro;Values ranges from: 0.09-0.18; type: functional; how it was run: as §1
[9] = test system: Rattus norvegicus; experiment: Minimum effective dose required for inhibition of serotonin uptake was determined by PCA method in rat by peroral administration; type: functional; conditions: po, read-out: MED
How it was run: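 Fasted male Sprague–Dawley rats (160–200 g) given test compound orally in water (10 mL/kg) 15 min before p-chloroamphetamine 3 mg/kg ip. Forebrain taken 3 h later, extracted in acidified butanol then heptane/0.1 N HCl. Serotonin in aqueous phase measured fluorometrically after o-phthalaldehyde condensation (excitation 360 nm). Minimum effective dose reported.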

[10] = species on record: Rattus norvegicus; experiment: Inhibition of [3H]norepinephrine uptake into rat brain synaptosomes in vitro;Values ranges from: 0.01-0.07; type: functional; how it was run: as §1
[11] = test system: Mus musculus; experiment: Effective dose required for inhibition of tetrabenazine-induced ptosis in mouse by peroral administration;Values ranges from: 1.8-9.3; type: functional; conditions: po
[12] = test system: Mus musculus; experiment: Effective dose required to antagonise clonidine-induced antinociception(ACA) in mouse by peroral administration;Values ranges from: 0.5-3.8; type: functional; conditions: po
[13] = test system: Mus musculus; experiment: Effective dose required for inhibition of tetrabenazine-induced ptosis in mouse by peroral administration; type: functional; conditions: po
How it was run: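 Swiss Webster mice; test compound in 0.9% NaCl (10 mL/kg) given po 30 min before ip tetrabenazine methanesulfonate (50 mg/kg, in 0.9% NaCl with moderate heating). Ptosis scored subjectively 30 min after tetrabenazine on a 0–4 scale (0 = complete eye closure, 4 = no closure). ED50 with 95% confidence limits from quantal dose–response analysis.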

[14] = species on record: Rattus norvegicus; experiment: Inhibition of [3H]dopamine uptake into rat brain synaptosomes in vitro; type: functional
How it was run: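 Male Sprague–Dawley rat corpus striatum (180–240 g) homogenized in 0.32 M sucrose; P2 synaptosomes. Preincubated 5 min at 25 °C in modified Krebs–Ringer phosphate with ascorbic acid, EDTA and nialamide. Uptake run 5 min with 0.1 μM final [3H]dopamine, ended by cold saline and GF/B filtration. Nonspecific uptake measured at 4 °C. IC50 with 95% confidence limits.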

[15] = species on record: Rattus norvegicus; experiment: Inhibition of [3H]5-HT uptake into rat brain synaptosomes in vitro; type: functional
How it was run: (§2)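 Male Sprague–Dawley rat cerebral cortex (180–240 g) homogenized in 0.32 M sucrose; crude P2 synaptosomes. Preincubated 5 min at 25 °C in modified Krebs–Ringer phosphate with ascorbic acid, EDTA and nialamide. Uptake run 5 min with 0.1 μM final [3H]-5-HT or [3H]NE, stopped by ice-cold saline and filtration. Nonspecific uptake taken at 4 °C. Scintillation counting; IC50 with 95% confidence limits.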

[16] = species on record: Rattus norvegicus; experiment: Inhibition of [3H]norepinephrine uptake into rat brain synaptosomes in vitro;Values ranges from: 8.6-21; type: functional; how it was run: as §2

SMILES | Ki [2] [nM] | pA2 [5] | other results
C[C@@H]1c2ccccc2CC[C@@H]1CC1=NCCN1.Cl | 135 | 7.22 | 
CC(C1=Cc2ccccc2CC1)C1=NCCN1.Cl (centres undefined) | 32 | 7.43 | 
C1=C(CC2=NCCN2)Cc2ccccc21.Cl | 76 | 7.19 | 
Cc1c(CC2=NCCN2)ccc2ccccc12.Cl | 6.6 | 7.35 | 
Cl.c1ccc2cc(CC3=NCCN3)ccc2c1 | 48 | 7.67 | 
C[C@H]1c2ccccc2CC[C@@H]1CC1=NCCN1.Cl | 401 |  | 
CN(C)CCCN1c2ccccc2CCc2ccccc21 [IMIPRAMINE] |  |  | IC50 [7]: 180 nM; IC50 [8]: 130 nM; minimal effective dose [9]: 30 mg/kg; IC50 [10]: 30 nM; ED50 [11]: 4.1 mg/kg
CC1=C(CC2=NCCN2)Cc2ccccc21.Cl | 6.9 | 7.71 | 
c1ccc2c(c1)OCC(C1=NCCN1)O2 (centres undefined) [IDAZOXAN] |  |  | ED50 [12]: 1.3 mg/kg; minimal effective dose [9]: > 30 mg/kg; ED50 [13]: > 30 mg/kg; IC50 [14]: > 30000 nM; IC50 [15]: > 30000 nM; IC50 [16]: 13000 nM

Second part, led by results:

Ki [2] [nM] | pA2 [5] | SMILES | other results
548 |  | CCN1CCN=C1CC1=C(C)c2ccccc2CC1.Cl | pA2 [1]: inactive
334 |  | CC1=C(CC2=NCCCN2)CCc2ccccc21.Cl | pA2 [3]: inactive
436 |  | CC1=C(CC2=NCCN2C)CCc2ccccc21.Cl | pA2 [4]: inactive
> 800 |  | CC1=C(CC2=NCC(C)N2)CCc2ccccc21.Cl (centres undefined) | pA2 [6]: inactive
88 | 6.92 | CC1=C(Cc2ncc[nH]2)CCc2ccccc21 | 
